Test results from publication PMC3749563 (British Journal of Cancer, 2013).

Assays:
[1] = tested on: α1-acid glycoprotein and albumin; conditions: ref Wu et al, 2012; cited from earlier work
[2] = single agent, 3 consecutive days per week schedule; ref Tolcher et al, 2012; cited from earlier work
γ-secretase = conditions: ref Luistro et al, 2009; cited from earlier work
[3] = tested on: VEGF receptors (VEGFR-1, VEGFR-2 and VEGFR-3), and c-Kit; conditions: ref Wedge et al, 2005; cited from earlier work
[4] = Dose-limiting toxicities and recommended phase II dose; type: in vivo, human; conditions: cediranib daily, in combination with RO4929097; highest dose level completed
[5] = tested on: circulating VEGF-A, VEGF-C, SDF-1; assay: Circulating biomarker evaluation; type: in vivo, human; conditions: after dosing with cediranib (with RO4929097), cycle 1
Summary of the method: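 Patients with advanced solid tumours. Blood was drawn before dosing on cycle 1 day 1, cycle 1 day 22 and cycle 2 day 1. Plasma VEGF-A, VEGF-B, VEGF-C, bFGF, SDF-1-alpha, IL-6 and IL-8 were measured by commercial ELISA kits following the manufacturer's protocol. Samples were run in duplicate, with a triplicate if values differed by more than 15%. Results were discarded unless at least two agreed within 15%.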

CC(C)(C(=O)NCC(F)(F)C(F)(F)F)C(=O)N[C@@H]1C(=O)Nc2ccccc2-c2ccccc21 [RO4929097]
Plasma protein binding [1]: highly bound | Daily dose at which reversible CYP3A4 autoinduction was detected [2]: above 24 mg | γ-Secretase inhibition (γ-secretase): potent and selective

COc1cc2c(Oc3ccc4[nH]c(C)cc4c3F)ncnc2cc1OCCCN1CCCC1 [cediranib]
Inhibition of VEGF signalling [3]: highly potent inhibitor | Recommended phase II dose (RP2D) [4]: 30 mg | Change of circulating SDF-1 [5]: Increases | Change of circulating VEGF-A [5]: Increases | Change of circulating VEGF-C [5]: Increases
